# Source: PMC2687631 (Yonsei Medical Journal, 2006)
# How the values were obtained:
# hPTH/PTHrp receptor = conditions: LLC-PK cells stably expressing a high level of the hPTH/PTHrp receptor; cited from earlier work
# mice = conditions: cited from earlier work
# animals and humans = conditions: cited from earlier work
# ovariectomized rat model = assay: Femoral length and cross-sectional diameter at mid-diaphysis; type: in vivo, Sprague-Dawley rats; conditions: ovx rats, subcutaneous for 5 weeks; p<0.05 vs. OVX
# How it was run: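 Female Sprague-Dawley rats were ovariectomized at 10 weeks (sham group unoperated), left untreated for 4 weeks, then dosed daily s.c. for 5 weeks with test compound (30 nM/kg), rhPTH(1-84) (8 nM/kg) or 0.9% saline vehicle, seven per group. Left femur length (greater trochanter to intercondylar fossa) and mid-diaphysis AP/ML diameters measured by digital caliper. Means and SD; ANOVA with Bonferroni.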
molecule,measurement,setting,value
"PTH (1-14): N-terminal fragment 1-14 of parathyroid hormone (SVSEIQLMHNLGKH; Parathyroid hormone; UniProt P01270 32-45, looked up, fragment)",cAMP formation relative to PTH (1-34),hPTH/PTHrp receptor,about 10^-3 folds
PTH (1-31): PTH (1-31) fragment,Potency in stimulating bone resorption parameters vs PTH (1-34),mice,less potent
same,Potency on bone formation vs PTH (1-34),mice,as potent as PTH (1-34)
"PTH: parathyroid hormone, low dose, intermittently administered (protein, UniProt P01270 32-115, looked up, Parathyroid hormone) Parathyroid hormone: SVSEIQLMHNLGKHLNSMERVEWLRKKLQDVHNFVALGAPLAPRDAGSQRPRKKEDNVLVESHEKSLGEADKADVNVLTKAKSQ",Anabolic effect / bone mass (in words),animals and humans,significant increase in bone mass
"rhPTH (1-84): recombinant human PTH (1-84), donated by the Mogam Biotechnology Research Institute (protein, UniProt P01270 32-115, looked up, Parathyroid hormone) Parathyroid hormone: SVSEIQLMHNLGKHLNSMERVEWLRKKLQDVHNFVALGAPLAPRDAGSQRPRKKEDNVLVESHEKSLGEADKADVNVLTKAKSQ",Femoral length (in words),ovariectomized rat model,significantly increased length
